# MrgX1 ag: activates human MrgX1 receptor signaling; MrgX1-HEK293 cells, Fluo-4 calcium fluorescence, agonist mode; stronger effect = higher value; B-score at 10 µM; hit rate 0.44% among 310,000;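 active = calcium response B-score plate-corrected fluorescence ratio at least 3 library SD, with starting fluorescence B-score inside 5 SD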
# Target sequence (Q96LB2 whole entry, looked up): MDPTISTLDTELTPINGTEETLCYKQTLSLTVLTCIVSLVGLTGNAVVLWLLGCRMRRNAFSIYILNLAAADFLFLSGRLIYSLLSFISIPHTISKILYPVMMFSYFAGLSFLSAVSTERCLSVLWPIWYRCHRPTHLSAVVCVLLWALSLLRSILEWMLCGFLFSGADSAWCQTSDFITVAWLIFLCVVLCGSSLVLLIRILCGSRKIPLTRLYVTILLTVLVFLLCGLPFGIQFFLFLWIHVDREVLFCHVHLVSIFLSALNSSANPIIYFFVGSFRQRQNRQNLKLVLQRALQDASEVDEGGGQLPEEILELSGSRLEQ
#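 times = overnight plating, then 30 min 37 °C plus 30 min room-temperature dye loading | assay system = stable human MrgX1 HEK293 cell line | input = fifteen thousand cells per well | signal = kinetic calcium dye fluorescence, Fluo-4 NW | dosing = compound delivered in addition one of three | read-out = B-scored fluorescence response ratio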
# RGS4 pot: RGS4 potentiation or activation; AID 463111; HEK293 M3R/inducible RGS4, carbachol calcium flux Fluo4; stronger effect = lower value; B-score at 10 µM; hit rate 0.92% among 310,000;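 active = B-score of the integrated calcium signal more than 4 SD below the library mean, with starting fluorescence not abnormally high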;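 note: negative B-score means reduced calcium response which marks RGS4 activation or potentiation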
#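 Test system: HEK293 cells with stable M3R and inducible RGS4; also added: carbachol at ECmax as muscarinic agonist stimulus; schedule: dye loading 30 min 37 °C, buffer rest 30 min RT; technique: kinetic calcium fluorescence imaging with Fluo4-AM dye, 2 µM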
# RGS4 inh: human RGS4 inhibition; AID 463165; HEK293 M3R/RGS4 inducible, Fluo-4 calcium flux; stronger effect = higher value; triggered by carbachol at its EC20; hit rate 0.45% among 310,000; P49798; B-score at 10 µM;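 active = B-score, a plate-corrected calcium signal, over three deviations above library mean, with baseline fluorescence within five deviations of library mean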;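 note: RGS4 expression induced by doxycycline in cells with stable M3 receptor; B-score is computed from the integrated fluorescence ratio over baseline after carbachol; higher B-score means a larger calcium signal and so more RGS4 inhibition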
# Target sequence (P49798 whole entry, looked up): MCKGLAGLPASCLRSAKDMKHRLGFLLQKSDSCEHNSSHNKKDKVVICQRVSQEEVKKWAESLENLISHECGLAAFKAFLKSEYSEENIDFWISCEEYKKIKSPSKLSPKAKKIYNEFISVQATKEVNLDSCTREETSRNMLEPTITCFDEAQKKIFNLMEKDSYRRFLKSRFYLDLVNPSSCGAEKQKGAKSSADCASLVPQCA
# MrgX1 antag: antagonists of human MrgX1 receptor. MRGX1-HEK293 calcium flux, Fluo-4, BAM8-22 antagonism; stronger effect = lower value. B-score at 10 µM. hit rate 1.3% among 310,000;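 active = calcium-response B-score plate-corrected more than 3 library SD below zero, starting fluorescence within 5 deviations, no agonist response on first addition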;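 note: peak minus trough fluorescence over baseline after final BAM8-22 challenge near maximal dose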
# MrgX1 allo act: human MrgX1 positive allosteric modulation, primary screen | Q96LB2 | MrgX1-HEK293, Fluo-4 calcium flux, FDSS; stronger effect = higher value | B-score at 10 µM | hit rate 0.63% among 310,000;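 active = plate-corrected calcium response at least 3 library SD above typical, normal starting fluorescence, not activating the receptor alone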;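 note: compound read alongside a low EC10 to EC30 dose of BAM8-22 agonist; peak minus trough fluorescence over baseline measured at the second addition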
# MrgX1 PAM conf: reconfirmed allosteric activator of human MrgX1 receptor | AID 602413 | activation (ratio percentage), % at 10 µM | hit rate 13% among 1,200 | MrgX1-HEK293, Fluo-4 calcium fluorescence, FDSS | shares compounds with MrgX1 allo act;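 active = ratio at least 3 SD above the weak peptide control, stable starting fluorescence, no direct agonism earlier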;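 note: compound followed by low BAM8-22 agonist challenge near EC20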
# HEK293 Ca flux: MrgX1 antagonist counter-screen hit in parental HEK293 cells; fluorescence ratio F(max-min)/F0 at 10 µM; Fluo-4 calcium fluorescence, FDSS; shares compounds with MrgX1 antag; AID 624111; hit rate 2% among 4,000;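 active = duplicate-averaged calcium fluorescence ratio at least three times the standard deviation of buffer wells, a nonspecific response in parental cells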
# HEK293 Ca counter: counter-screen for MrgX1 allosteric activators: effect in parental HEK293 cells; shares compounds with MrgX1 antag; parental HEK293 calcium flux, Fluo-4 fluorescence ratio; stronger effect = higher value; hit rate 0.4% among 4,000; fluorescence ratio F(max-min)/F0 at 10 µM; AID 624114;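 active = calcium fluorescence ratio, averaged over duplicates, at least 3 SD of the buffer-well ratio, meaning a nonspecific response in receptor-free cells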;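 note: untransfected parental HEK293 lacking MrgX1 used as counterscreen for MrgX1 allosteric activators; fluorescence change taken during the second addition on a kinetic imager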
# HEK293 Ca cntr2: counter-screen for MrgX1 activators: effect in parental HEK293 cells; shares compounds with MrgX1 antag; Fluo-4 calcium fluorescence (FDSS); stronger effect = higher value; hit rate 8.7% among 4,000; fluorescence ratio F(max-min)/F0 at 10 µM;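 active = calcium fluorescence ratio at least three times the spread of buffer wells, meaning a non-specific response in parental cells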
# Active calls of the source: *; i = inactive; . = no result given. In the library only some 3.5% were active in any assay of this set; here they are far more common.
SMILES,MrgX1 ag,RGS4 pot,RGS4 inh,MrgX1 antag,MrgX1 allo act,MrgX1 PAM conf,HEK293 Ca flux,HEK293 Ca counter,HEK293 Ca cntr2
C=CCOC(=O)/C(=C\C=C\c1ccccc1)NC(=O)c1ccccc1,i,i,i,i,i,.,.,.,.
Cc1cc(C)cc(NC(=S)N2CCC(NC(=O)C3CCCCC3)CC2)c1,i,i,i,i,8.57*,i,i,i,i
CC1CCCC(C)N1C(=O)CSc1nnc(NC(=O)c2cccs2)s1 (configuration not stated),i,i,i,i,13.9*,i,i,i,i
N#CC1=C(N)OC2=C(CCc3ccccc32)C1c1ccccc1 (configuration not stated),i,i,i,i,9.71*,i,i,i,i
COc1cc(/C=C2/C(=O)N(c3ccc(Br)cc3)N=C2C)cc([N+](=O)[O-])c1O,i,i,i,i,i,.,.,.,.
O=C(Nc1ccccc1F)Nc1ccccc1F,i,i,i,i,7.2*,i,i,i,i
CCc1cc2c(N3CCCCC3)ncnc2s1,i,i,i,i,10.7*,i,i,i,i
CCc1c(C)nc2cc(-c3ccc(OC)c(OC)c3)nn2c1N1CCCC1,i,i,i,i,16.9*,i,i,i,i
CN(C)CCCOc1ccc2c(c1)Sc1ccccc1CC2=O,i,i,i,i,8.53*,i,i,i,i
O=C(CCC(=O)N1CCN(c2cccc(Cl)c2)CC1)c1cccs1,i,i,i,i,i,.,.,.,.
O=C(CSc1ccccc1)Nc1ccccc1N1CCOCC1,i,i,i,i,8.55*,i,i,i,i
CCN(CC)S(=O)(=O)c1ccc2nc(SC)sc2c1,i,i,i,i,12.8*,i,i,i,i
Cc1ccccc1-n1c(=O)c2c(n3cnnc13)-c1ccccc1CC21CCCCC1,i,i,i,i,i,.,.,.,.
O=C(NC1CCN(Cc2ccc(Cl)cc2Cl)CC1)c1ccccc1,i,i,i,i,i,.,.,.,.
CCOC(=O)C1C(=O)NC(c2ccccc2)=NC1c1ccc(OC)cc1 (configuration not stated),i,i,i,i,12*,i,i,i,i
CCCC(C(=O)NCCC(C)C)N(Cc1ccccc1)C(=O)c1snc(C(N)=O)c1N (configuration not stated),i,i,i,i,i,.,.,.,.
COc1ccc(Oc2ccc(-c3ccn[nH]3)cc2)cc1,i,i,i,i,i,.,.,.,.
COc1ccc(CC(=O)OCC(=O)Nc2ccc3c(c2)OCO3)cc1,i,i,i,i,10*,i,i,i,i
Cc1cc2c(N3CCCCC3C)ncnc2s1 (configuration not stated),i,i,i,i,7.12*,i,i,i,i
Cc1cc(C)c2nc(N3CCCC(C(=O)NCCCN4CCOCC4)C3)sc2c1 (configuration not stated),i,i,i,i,i,.,.,.,.
COc1ccccc1NS(=O)(=O)c1cccc(NC(=O)c2[nH]c(C)c(C(C)=O)c2C)c1,i,i,i,i,7.45*,i,i,i,i
O=C(COc1ccccc1)N1CCc2ccccc21,i,i,i,i,i,.,.,.,.
O=C(NCCc1cn2ccccc2n1)c1cc(COc2ccc3ncccc3c2)on1,i,i,i,i,8.93*,5.7%*,i,i,i
Cc1cc(C)n(-c2ccc(C(=O)NC3CCCCC3)cc2)n1,i,i,i,i,9.85*,i,i,i,i
CCOc1ccccc1CN1CCN(Cc2nc3c(s2)CCCC3)CC1CCO (configuration not stated),i,i,i,i,i,.,.,.,.
SMILES,MrgX1 ag,RGS4 pot,RGS4 inh,MrgX1 antag,MrgX1 allo act,MrgX1 PAM conf,HEK293 Ca flux,HEK293 Ca counter,HEK293 Ca cntr2
O=C(O)C1C2CCC(O2)C1C(=O)Nc1ccc(F)c(Cl)c1 (configuration not stated),i,i,i,i,i,.,.,.,.
CC(=O)N1CCN(c2ccc(C(N)=O)cc2[N+](=O)[O-])CC1,i,i,i,i,i,.,.,.,.
Cc1ccc(NC(=O)C2CCCN(S(=O)(=O)c3ccc4[nH]c(=O)ccc4c3)C2)cc1C (configuration not stated),i,i,i,i,i,.,.,.,.
CCOC(=O)c1c(-c2ccccc2)csc1NC(=O)CSc1nnc(C)s1,i,i,i,i,i,.,.,.,.
O=C(CCl)Nc1cccc(Oc2ccccc2)c1,i,i,i,i,13.1*,i,i,i,47.9*
CCOC(=O)c1c(C)nc2c(c1-c1ccccc1)C(=O)c1ccccc1-2,i,i,i,i,9.31*,i,i,i,i
CCCCCCC1CC(CSC(=N)N)OC1=O (configuration not stated),i,i,i,i,6.49*,i,i,i,i
COc1ccc(/C=C/C(=O)Oc2cccc(/C=N/NC(=O)c3cccc(F)c3)c2)cc1,i,i,i,i,i,.,.,.,.
Cc1ccc(NC(=O)CCc2nc3ccccc3c(=O)[nH]2)cc1S(=O)(=O)N1CCOCC1,i,i,i,i,i,.,.,.,.
O=C(CSc1ccc(F)cc1)Nc1ccccc1N1CCOCC1,i,i,i,i,i,.,.,.,.
COc1ccc2[nH]c(=O)c(CN(Cc3cccs3)C(=S)Nc3cccc(C)c3)cc2c1,i,i,i,i,i,.,.,.,.
CCOc1ncccc1C(=O)NCc1ccc(C)cc1,i,i,i,i,7.17*,i,i,i,i
Cc1ccc(S(=O)(=O)C2CS(=O)(=O)CC2O)cc1 (configuration not stated),i,i,i,i,i,.,.,.,.

# Assay outcomes as filed in PubChem BioAssay.
